# Experimental data from ChEMBL document CHEMBL4732095, “Novel naphthylamide derivatives as dual-target antifungal inhibitors: Design, synthesis and biological evaluation” (Eur J Med Chem, 2021).
# Calls of active or inactive are those of the source. The rule behind the calls is not given here.
# Assays:
# Aspergillus fumigatus = test: Antifungal activity against Aspergillus fumigatus KM8001 assessed as inhibition of microbial growth by NCCLS protocol based method; format: functional
# Outline: (§1)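 Broth MIC50 determined following NCCLS guidelines in Sabouraud medium, with fungal suspension in 24-well format. Compound tested at 0.0625, 0.125, 0.5, 1, 2, 4, 8 and 16 μg/mL. Plates cultured statically at 35 °C. MIC50 is the lowest concentration giving 50% growth inhibition. Naftifine and fluconazole served as positive controls.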
# Nakaseomyces glabratus = test: Antifungal activity against Candida glabrata ATCC 0001 assessed as inhibition of microbial growth by NCCLS protocol based method; format: functional; outline: as §1
# Candida albicans [1] = test: Antifungal activity against Candida albicans ATCC 10231 assessed as inhibition of microbial growth by NCCLS protocol based method; format: functional; outline: as §1
# Pichia kudriavzevii = test: Antifungal activity against Candida krusei ATCC 6258 assessed as inhibition of microbial growth by NCCLS protocol based method; format: functional; outline: as §1
# Candida tropicalis = test: Antifungal activity against Candida tropicalis ATCC 1369 assessed as inhibition of microbial growth by NCCLS protocol based method; format: functional; outline: as §1
# Candida albicans [2] = test: Antifungal activity against fluconazole-resistant Candida albicans 901 assessed as inhibition of microbial growth by NCCLS protocol based method; format: functional
# Candida albicans [3] = test: Antifungal activity against fluconazole-resistant Candida albicans CaR assessed as inhibition of microbial growth by NCCLS protocol based method; format: functional
# Candida albicans [4] = test: Antifungal activity against fluconazole-resistant Candida albicans 904 assessed as inhibition of microbial growth by NCCLS protocol based method; format: functional
# Candida albicans [5] = test: Antifungal activity against fluconazole-resistant Candida albicans 17# assessed as inhibition of microbial growth by NCCLS protocol based method; format: functional
# Candida albicans [6] = test: Antifungal activity against fluconazole-resistant Candida albicans 632 assessed as inhibition of microbial growth by NCCLS protocol based method; format: functional
# [7] = Inhibition of Candida albicans ATCC SC5314 SE incubated for 30 mins by spectrophotometric method
# Outline: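 Enzymes (SE, CYP51) extracted from C. albicans SC5314 using kits. 50 µg enzyme incubated with varying compound concentrations for 30 min at 37 °C in Tris pH 7.4, KCl, MgCl2, 2 mM NADPH, with squalene or eburicol as substrate. Reaction stopped with acetonitrile and centrifuged. Eburicol consumption (CYP51) read by HPLC. Squalene, after sulfuric acid/formaldehyde derivatization, read at 400 nm (SE). IC50 reported.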
# Candida albicans [8] = test: Antifungal activity against Candida albicans ATCC SC5314 assessed as induction of cell fracture at 10 nM/mL by polarizing microscopy; format: functional, organism-based; conditions: dose 10.0 nmol/ml
# Outline: (§2)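 C. albicans ATCC SC5314 observed by polarizing microscopy over treatment time. Untreated, fluconazole- and naftifine-treated control groups were included. Cell density, dividing cells and cell fracture were assessed, with cell counts taken per field.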
# Candida albicans [9] = test: Antifungal activity against Candida albicans ATCC SC5314 assessed as reduction in cell division at 10 nM/mL by polarizing microscopy; format: functional, organism-based; conditions: dose 10.0 nmol/ml; outline: as §2
# Candida albicans [10] = test: Antifungal activity against Candida albicans ATCC SC5314 assessed as decrease in fungal cell density at 10 nM/mL by polarizing microscopy; format: functional, organism-based; conditions: dose 10.0 nmol/ml; outline: as §2
MIC50 (Aspergillus fumigatus) [µg/mL],MIC50 (Nakaseomyces glabratus) [µg/mL],MIC50 (Candida albicans [1]) [µg/mL],MIC50 (Pichia kudriavzevii) [µg/mL],MIC50 (Candida tropicalis) [µg/mL],Compound,MIC50 (Candida albicans [2]) [µg/mL],MIC50 (Candida albicans [3]) [µg/mL],MIC50 (Candida albicans [4]) [µg/mL],MIC50 (Candida albicans [5]) [µg/mL],MIC50 (Candida albicans [6]) [µg/mL],IC50 [7] [nM],Activity (Candida albicans [8]),Activity (Candida albicans [9]),Activity (Candida albicans [10])
> 16,0.5,0.5,0.25,0.25,CN(CC(=O)NCc1cccnc1)C(=O)c1ccc2ccccc2c1,–,–,–,–,–,–,–,–,–
8,1,1,2,0.5,CN(CC(=O)NCc1ccncc1)C(=O)c1cccc2ccccc12,–,–,–,–,–,–,–,–,–

# Further lines, the compound ahead of its results:
Compound,MIC50 (Aspergillus fumigatus) [µg/mL],MIC50 (Nakaseomyces glabratus) [µg/mL],MIC50 (Candida albicans [1]) [µg/mL],MIC50 (Pichia kudriavzevii) [µg/mL],MIC50 (Candida tropicalis) [µg/mL],MIC50 (Candida albicans [2]) [µg/mL],MIC50 (Candida albicans [3]) [µg/mL],MIC50 (Candida albicans [4]) [µg/mL],MIC50 (Candida albicans [5]) [µg/mL],MIC50 (Candida albicans [6]) [µg/mL],IC50 [7] [nM],Activity (Candida albicans [8]),Activity (Candida albicans [9]),Activity (Candida albicans [10])
O=C(CNC(=O)c1cccc2ccccc12)NC(Cn1ccnc1)C(=O)c1ccccc1 (centres undefined),8,0.25,0.25,0.5,0.125,–,–,–,–,–,–,–,–,–
O=C(NC(Cn1ccnc1)C(=O)NC1CCCC1)c1ccc2ccccc2c1 (centres undefined),8,0.25,0.25,1,0.5,–,–,–,–,–,–,–,–,–
CN(CC(=O)Nc1cccnc1)C(=O)c1ccc2ccccc2c1,4,0.25,0.125,0.25,0.125,> 16,4,> 16,8,> 16,–,–,–,–
CC(C)C(NC(=O)c1ccc2ccccc2c1)C(=O)NC(Cn1ccnc1)C(=O)c1ccccc1 (centres undefined),> 16,1,0.5,1,0.5,–,–,–,–,–,–,–,–,–
CN(C/C=C/c1ccccc1)Cc1cccc2ccccc12 [NAFTIFINE],8,0.25,0.5,2,0.5,> 16,> 16,> 16,> 16,> 16,284,Active,Active,Active
